Bioassay records from PubChem BioAssay.
MrgX1 antag: antagonists of human MrgX1 receptor; hit rate 1.3% among 310,000; Q96LB2; B-score at 10 µM; AID 588676; MRGX1-HEK293 calcium flux, Fluo-4, BAM8-22 antagonism; active compounds read low;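 active = calcium-response B-score plate-corrected more than 3 library SD below zero, starting fluorescence within 5 deviations, no agonist response on first addition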;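 note: peak minus trough fluorescence over baseline after final BAM8-22 challenge near maximal dose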
Target sequence (Q96LB2 whole entry, looked up): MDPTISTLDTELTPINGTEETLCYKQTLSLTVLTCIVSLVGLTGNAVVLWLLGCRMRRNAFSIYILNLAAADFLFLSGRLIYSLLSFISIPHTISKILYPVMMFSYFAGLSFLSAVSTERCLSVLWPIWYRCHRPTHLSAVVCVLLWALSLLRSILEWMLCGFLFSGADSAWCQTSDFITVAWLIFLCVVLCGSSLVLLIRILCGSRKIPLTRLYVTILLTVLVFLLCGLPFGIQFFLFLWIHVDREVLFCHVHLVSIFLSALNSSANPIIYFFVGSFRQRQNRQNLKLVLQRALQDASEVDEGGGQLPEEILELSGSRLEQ
MrgX1 ag: human MrgX1 receptor agonism, primary screen; Q96LB2; MrgX1-HEK293 cells, Fluo-4 calcium fluorescence, agonist mode; active compounds read high; B-score at 10 µM; hit rate 0.44% among 310,000; AID 588627;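 active = calcium response B-score plate-corrected fluorescence ratio at least 3 library SD, with starting fluorescence B-score inside 5 SD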
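times = overnight plating, then 30 min 37 °C plus 30 min room-temperature dye loading | assay system = stable human MrgX1 HEK293 cell line | input = fifteen thousand cells per well | signal = kinetic calcium dye fluorescence, Fluo-4 NW | dosing = compound delivered in addition one of three | read-out = B-scored fluorescence response ratio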
RGS4 block: human RGS4 inhibition; hit rate 0.45% among 310,000; B-score at 10 µM; P49798; HEK293 M3R/RGS4 inducible, Fluo-4 calcium flux; active compounds read high; triggered by carbachol at its EC20; AID 463165;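 active = B-score, a plate-corrected calcium signal, over three deviations above library mean, with baseline fluorescence within five deviations of library mean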;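 note: RGS4 expression induced by doxycycline in cells with stable M3 receptor; B-score is computed from the integrated fluorescence ratio over baseline after carbachol; higher B-score means a larger calcium signal and so more RGS4 inhibition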
Target sequence (P49798 whole entry, looked up): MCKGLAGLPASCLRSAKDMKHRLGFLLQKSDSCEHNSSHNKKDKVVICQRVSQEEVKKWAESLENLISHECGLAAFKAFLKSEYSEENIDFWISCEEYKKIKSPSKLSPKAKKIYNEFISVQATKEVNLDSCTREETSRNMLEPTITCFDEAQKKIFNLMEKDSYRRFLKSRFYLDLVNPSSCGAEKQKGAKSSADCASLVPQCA
KCC2 mod: modulators of human KCC2 chloride dependent transport; KCC2 cells, thallium flux FluoZin-2 fluorescence; B-score of Tl+ flux slope (higher = more flux/activation; lower = inhibition) at 10 µM; AID 1456; hit rate 2.2% among 190,000; Q9H2X9;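 active = thallium flux slope and its plate-corrected score both differing from the plate sample mean at a set confidence after two filtering rounds, in either direction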;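 note: slope of fluorescence scaled to starting intensity during 10 to 20 s after thallium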
MrgX1 allo act: human MrgX1 positive allosteric modulation, primary screen; B-score at 10 µM; hit rate 0.63% among 310,000; MrgX1-HEK293, Fluo-4 calcium flux, FDSS; active compounds read high; AID 588675;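 active = plate-corrected calcium response at least 3 library SD above typical, normal starting fluorescence, not activating the receptor alone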;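 note: compound read alongside a low EC10 to EC30 dose of BAM8-22 agonist; peak minus trough fluorescence over baseline measured at the second addition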
RGS4 pot: RGS4 potentiation or activation | HEK293 M3R/inducible RGS4, carbachol calcium flux Fluo4; active compounds read low | AID 463111 | hit rate 0.92% among 310,000 | B-score at 10 µM;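 active = B-score of the integrated calcium signal more than 4 SD below the library mean, with starting fluorescence not abnormally high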;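 note: negative B-score means reduced calcium response which marks RGS4 activation or potentiation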
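Detection: kinetic calcium fluorescence imaging with Fluo4-AM dye, 2 µM / Material: HEK293 cells with stable M3R and inducible RGS4 / Schedule: recording 10 s baseline at 1 Hz, 100 s post-agonist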
MrgX1 antag conf: confirmation of human MrgX1 receptor antagonists. hit rate 19% among 2,300. MrgX1-HEK293, BAM8-22 calcium flux, Fluo-4; active compounds read low. AID 602420. remaining BAM8-22 calcium response % of control (active compounds read low), % at 10 µM. shares compounds with MrgX1 antag;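 active = remaining agonist calcium response no higher than 100% minus 3 SD of agonist-only control wells, with starting fluorescence near control levels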;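 note: agonist BAM8-22 given at a near maximal EC90 to ECmax level; peak minus minimum fluorescence divided by baseline after agonist addition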
HEK293 Ca flux: activity in parental HEK293 cells lacking MrgX1; shares compounds with MrgX1 antag; Fluo-4 calcium fluorescence, FDSS; fluorescence ratio F(max-min)/F0 at 10 µM; hit rate 2% among 4,000;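 active = duplicate-averaged calcium fluorescence ratio at least three times the standard deviation of buffer wells, a nonspecific response in parental cells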
HEK293 Ca counter: activity in parental HEK293 cells without MrgX1 | hit rate 0.4% among 4,000 | parental HEK293 calcium flux, Fluo-4 fluorescence ratio; active compounds read high | fluorescence ratio F(max-min)/F0 at 10 µM | shares compounds with MrgX1 antag;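 active = calcium fluorescence ratio, averaged over duplicates, at least 3 SD of the buffer-well ratio, meaning a nonspecific response in receptor-free cells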;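 note: untransfected parental HEK293 lacking MrgX1 used as counterscreen for MrgX1 allosteric activators; fluorescence change taken during the second addition on a kinetic imager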
HEK293 Ca cntr2: MrgX1 activator counter-screen hit in parental HEK293 cells. Fluo-4 calcium fluorescence (FDSS); active compounds read high. hit rate 8.7% among 4,000. shares compounds with MrgX1 antag. fluorescence ratio F(max-min)/F0 at 10 µM. AID 624115;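 active = calcium fluorescence ratio at least three times the spread of buffer wells, meaning a non-specific response in parental cells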
Numbers without * were called inactive; i = inactive; . = no result shown. Rows were chosen to be rich in hits. Some 4.7% of all compounds tested hit in one or more screens of this group.

SMILES	MrgX1 antag	MrgX1 ag	RGS4 block	KCC2 mod	MrgX1 allo act	RGS4 pot	MrgX1 antag conf	HEK293 Ca flux	HEK293 Ca counter	HEK293 Ca cntr2
COc1cc(/C=C/c2nc3ccccc3s2)cc(OC)c1O	-5.74*	i	i	-0.546	i	i	i	i	i	i
Cc1ccc(S(=O)(=O)NCC(c2ccco2)N2CCc3ccccc32)cc1 (centres undefined)	-5.57*	i	i	.	i	i	i	i	i	i
CN(Cc1cccc(Cl)c1Cl)CC(O)COc1ccccc1 (centres undefined)	i	i	i	.	i	i	.	.	.	.
Nc1ncnc2c1ncn2CCN1CCCCC1	-5.72*	i	i	0.367	i	i	i	i	i	i
COc1ccc(Cc2nnc(NC(=O)c3ccccc3F)s2)cc1	i	i	i	.	i	i	.	.	.	.
C=CCN1C(=O)/C(=C/c2ccc(OCC(=O)O)cc2)S/C1=N/c1nccs1	i	i	i	-3.9	i	i	.	.	.	.
N#Cc1ccc(OS(=O)(=O)c2ccc(-c3ccon3)s2)cc1	-4.68*	i	i	.	i	i	i	i	i	i
Cc1ccc(SCC(=O)OCC(=O)N(CC(C)C)c2c(N)n(Cc3ccccc3)c(=O)[nH]c2=O)c(C)c1	i	i	i	.	i	i	.	.	.	.
CCOc1ccc(CNC(=O)C2CCCN(S(=O)(=O)N3CC(C)CC(C)C3)C2)cc1OC (centres undefined)	i	i	i	.	i	i	.	.	.	.
O=C(COc1cccc2ccccc12)Nc1ccc(Cl)cc1C(=O)O	-7.46*	i	i	.	i	i	74.4%*	i	i	i
C=CCn1c(C)nnc1SCC(=O)Nc1oc(C)c2c(C)n[nH]c(=O)c12	-5.26*	i	i	.	i	i	i	i	i	i
CCOC(=O)Cc1csc(NC(=O)c2sc3nc4ccc(CC)cc4cc3c2N)n1	i	i	i	.	i	i	.	.	.	.
Cc1[nH]c2ccccc2c1SCCN	-7.46*	i	i	-1.09	i	i	i	i	i	i
COc1ccccc1-c1nnc(SCC(=O)OC(C)C)o1	-6.62*	i	i	.	i	i	i	i	i	i
COc1ccc(-c2noc(N3CCCC(C(=O)Nc4ccc(F)cc4F)C3)n2)cc1 (centres undefined)	-4.6*	i	i	.	i	i	i	i	i	i
CN1CCN(CCn2c(=S)[nH]c3ccccc3c2=O)CC1	i	i	i	.	i	i	.	.	.	.
CC(=O)N1CCc2cc(Br)cc(S(=O)(=O)N3CCC(C(=O)O)CC3)c21	i	i	i	.	i	i	.	.	.	.
CCCSc1cc(N2CCCC2)nc(-c2ccccc2)n1	-5.7*	i	i	1.45	i	i	i	i	i	i
Cc1c(N(C)C(=O)COc2ccc3ccccc3c2)c(=O)n(-c2ccccc2)n1C	i	i	i	.	i	i	.	.	.	.
Cc1nnc(Oc2ccccc2F)c2ccccc12	-6.05*	i	i	0.251	i	i	85.2%*	i	i	i
O=C(CSc1nnc(CNc2cccc(C(F)(F)F)c2)n1Cc1ccco1)NCc1ccco1	i	i	i	0.975	i	i	.	.	.	.
CCc1cc(=O)[nH]c(SCc2ccc(C)cc2)n1	-4.69*	i	i	-2.51	i	i	i	i	i	i
COc1ccc(S(=O)(=O)NC(N)=NCCc2ccc(OC)c(OC)c2)cc1	-7.38*	i	i	-0.751	i	i	i	i	i	i
COc1ccc(-n2nc(C(=O)NCC(=O)N(C)Cc3ccccc3)c3ccccc3c2=O)cc1OC	i	i	i	.	i	i	.	.	.	.
COCCCNC(=O)C1CC(=O)N(C2CCCC2)C1 (centres undefined)	-4.81*	i	i	.	i	i	i	i	i	i
SMILES	MrgX1 antag	MrgX1 ag	RGS4 block	KCC2 mod	MrgX1 allo act	RGS4 pot	MrgX1 antag conf	HEK293 Ca flux	HEK293 Ca counter	HEK293 Ca cntr2
CCCCc1ccc(NC(=O)CSc2nc3ncccc3[nH]2)cc1	-5.68*	i	i	.	i	i	i	i	i	i
CCOc1cc(-c2c(C#N)c(N)nc3c2CCCC3C)ccc1O (centres undefined)	-4.74*	i	i	0.78	i	i	i	i	i	i
COCCn1c(C)cc(C(=O)CSc2n[nH]c(N)n2)c1C	-4.83*	i	i	.	i	i	i	i	i	i
CN(C)C(=O)c1cc(C(=O)Cc2ccccc2)c[nH]1	i	i	i	.	i	i	.	.	.	.
O=C(NCCN1C(=O)S/C(=C\c2ccc(Cl)cc2Cl)C1=O)C1=COCCO1	i	i	i	.	i	i	.	.	.	.
CC(=O)N/C(N)=N/c1nc(=O)c2ccccc2s1	i	i	i	0.0276	i	i	.	.	.	.
CCOC(=O)c1sc(-c2ccc(C(F)(F)F)cc2)nc1O	-5.74*	i	i	2.56	i	i	59.3%*	i	i	i
CN(C)CCNC(=O)c1cc(Br)ccc1Cl	i	i	i	0.391	i	i	.	.	.	.
CN(c1ccccc1)S(=O)(=O)c1ccc(NC(=O)c2nc(S(C)(=O)=O)ncc2Cl)cc1	-5.75*	i	i	.	i	i	i	i	i	i
CN(C)S(=O)(=O)c1ccc2c(c1)C(CC(=O)O)OC2=O (centres undefined)	-4.54*	i	i	1.01	i	i	i	i	i	i
Cc1cc(NC(=O)CSc2nc3c(c(-c4cccnc4)c2C#N)CCC3)no1	-5.34*	i	i	.	i	i	i	i	i	i
CCOC(=O)N1CCN(C(=O)COC(=O)c2ccccc2NCCO)CC1	i	i	i	.	i	i	.	.	.	.
CC1CCN(C(=O)CSc2nc3c(c(=O)n2C)SC(C)C3)CC1 (centres undefined)	i	i	i	.	i	i	.	.	.	.
